Assay results from ChEMBL document CHEMBL1759832, “Discovery of torezolid as a novel 5-hydroxymethyl-oxazolidinone antibacterial agent” (Eur J Med Chem, 2011).
Converted amounts (≈) assume the structure as drawn.

How the values were obtained:
[1] = Chemical stability of compound in distilled water assessed as compound remaining at pH 3 at 100 ug/ml after 8 hrs; type: physicochemical; conditions: buffer, pH 3, 8 h
[2] = Aqueous solubility of compound in distilled water; type: physicochemical
In short: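 Water added stepwise with repeated vortexing until solution turned transparent; solubility = amount dissolved divided by total distilled water volume in the final clear solution; triplicate, averaged.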

[3] = Chemical stability of compound in distilled water assessed as compound remaining at pH 5 at 100 ug/ml after 8 hrs; type: physicochemical; conditions: buffer, pH 5, 8 h
[4] = Chemical stability of compound in distilled water assessed as compound remaining at 100 ug/ml after 8 hrs; type: physicochemical
[5] = Chemical stability of compound in distilled water assessed as compound remaining at pH 7 at 100 ug/ml after 8 hrs; type: physicochemical; conditions: buffer, pH 7, 8 h
Staphylococcus aureus [6] = assay: Antibacterial activity against methicillin-resistant Staphylococcus aureus by agar dilution method; type: functional
In short: (§1)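 MIC by CLSI agar dilution on Mueller-Hinton agar for S. aureus (MSSA, MRSA) and Enterococcus faecium (VRE).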

Staphylococcus aureus [7] = assay: Antibacterial activity against methicillin-susceptible Staphylococcus aureus by agar dilution method; type: functional; in short: as §1
Staphylococcus aureus [8] = assay: Antibacterial activity against methicillin-susceptible Staphylococcus aureus Smith infected po dosed ICR mouse assessed as protection against mouse mortality administered 1 hr after infection measured up to 7 days; type: functional
In short: (§2)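 Male outbred ICR mice (4-week-old, 18-20 g) infected intraperitoneally with S. aureus Smith, 2.9 × 10⁷ CFU/mouse in 5% mucin. Compounds given orally or intravenously 1 h after infection, eight mice per group. Mortality followed for 7 days. ED50 taken as the dose protecting 50% of infected mice from death.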

Enterococcus = assay: Antibacterial activity against vancomycin-resistant Enterococcus by agar dilution method; type: functional; in short: as §1
Staphylococcus aureus [9] = assay: Antibacterial activity against methicillin-resistant Staphylococcus aureus Smith infected iv dosed ICR mouse assessed as protection against mouse mortality administered 1 hr after infection measured up to 7 days; type: functional; in short: as §2
Staphylococcus aureus [10] = assay: Antibacterial activity against methicillin-sensitive Staphylococcus aureus Smith infected iv dosed ICR mouse assessed as protection against mouse mortality administered 1 hr after infection measured up to 7 days; type: functional; in short: as §2
Staphylococcus aureus [11] = assay: Antibacterial activity against methicillin-resistant Staphylococcus aureus Smith infected po dosed ICR mouse assessed as protection against mouse mortality administered 1 hr after infection measured up to 7 days; type: functional; in short: as §2
Haemophilus influenzae = assay: Antibacterial activity against Haemophilus influenzae by agar dilution method; type: functional
In short: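 CLSI agar dilution; Haemophilus test medium used for H. influenzae; read-out MIC.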

Staphylococcus aureus [12] = assay: Antibacterial activity against methicillin-sensitive Staphylococcus aureus Smith infected po dosed ICR mouse assessed as protection against mouse mortality administered 1 hr after infection measured up to 7 days; type: functional; in short: as §2
[13] = Volume of distribution at steady state in ICR mouse at 10 mg/kg, iv by LC/MS/MS analysis; type: ADME, organism-based; set-up: dose 10 mg/kg, route intravenous; conditions: in vivo, read-out: Vdss
In short: (§3)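 Single 10 mg/kg dose given orally by feeding tube or iv via tail vein to male ICR mice (4-week-old, 18-20 g). Plasma acidified with 1 N HCl, stored at -70 °C, analysed by LC/MS/MS. Parameters from mean plasma concentrations. For prodrug dosing, values are based on the active parent detected.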

[14] = Clearance in ICR mouse at 10 mg/kg, iv by LC/MS/MS analysis; type: ADME, organism-based; set-up: dose 10 mg/kg, route intravenous; conditions: in vivo; in short: as §3
[15] = Cmax in ICR mouse at 10 mg/kg, po by LC/MS/MS analysis; type: ADME, organism-based; set-up: dose 10 mg/kg, route oral; conditions: in vivo; in short: as §3
[16] = AUC in ICR mouse at 10 mg/kg, po by LC/MS/MS analysis; type: ADME, organism-based; set-up: dose 10 mg/kg, route oral; conditions: plasma; in short: as §3
[17] = Tmax in ICR mouse at 10 mg/kg, po by LC/MS/MS analysis; type: ADME, organism-based; set-up: dose 10 mg/kg, route oral; conditions: in vivo; in short: as §3
[18] = Half life in ICR mouse at 10 mg/kg, po by LC/MS/MS analysis; type: ADME, organism-based; set-up: dose 10 mg/kg, route oral; conditions: in vivo; in short: as §3
[19] = Half life in ICR mouse at 10 mg/kg, iv by LC/MS/MS analysis; type: ADME, organism-based; set-up: dose 10 mg/kg, route intravenous; conditions: in vivo; in short: as §3
[20] = AUC in ICR mouse at 10 mg/kg, iv by LC/MS/MS analysis; type: ADME, organism-based; set-up: dose 10 mg/kg, route intravenous; conditions: plasma; in short: as §3
[21] = Oral bioavailability in ICR mouse at 10 mg/kg by LC/MS/MS analysis; type: ADME, organism-based; conditions: in vivo; in short: as §3
Streptococcus pneumoniae = assay: Antibacterial activity against penicillin-resistant Streptococcus pneumoniae by agar dilution method; type: functional

Stability [1] [%] | Stability [3] [%] | Stability [4] [%] | Stability [5] [%] | Compound | MIC (Staphylococcus aureus [6]) [µg/mL] | MIC (Staphylococcus aureus [7]) [µg/mL] | ED50 (Staphylococcus aureus [8]) [mg/kg] | MIC (Enterococcus) [µg/mL] | MIC (Haemophilus influenzae) [µg/mL] | other results
97 | 87.8 | 90.7 | 6.3 | C[C@H](N)C(=O)OC[C@H]1CN(c2ccc(-c3ccc(-c4nnn(C)n4)nc3)c(F)c2)C(=O)O1.O=C(O)C(F)(F)F | – | – | – | – | – | solubility [2]: > 50 mg/mL
– | – | – | – | Cn1nnc(-c2ccc(-c3ccc(N4C[C@H](COc5ccon5)OC4=O)cc3F)cn2)n1 | 0.5 (≈ 1.14 µM) | 0.5 (≈ 1.14 µM) | > 30 | 0.25 (≈ 0.572 µM) | – | –
– | – | – | – | Cn1nnc(-c2ccc(-c3ccc(N4C[C@H](CNC(=O)CO)OC4=O)cc3F)cn2)n1 | 1 (≈ 2.34 µM) | 1 (≈ 2.34 µM) | > 30 | 0.25 (≈ 0.585 µM) | – | –
99.9 | 97.7 | 99.9 | 60.9 | CC(C)[C@H](N)C(=O)OC[C@H]1CN(c2ccc(-c3ccc(-c4nnn(C)n4)nc3)c(F)c2)C(=O)O1.Cl | – | – | – | – | – | –
– | – | – | – | CC(=O)NC[C@H]1CN(c2ccc(N3CCOCC3)c(F)c2)C(=O)O1 [LINEZOLID] | – | – | 9.4 | 1 (≈ 2.96 µM) | 8 (≈ 23.7 µM) | ED50 (Staphylococcus aureus [9]): 12.9 mg/kg; ED50 (Staphylococcus aureus [10]): 29.1 mg/kg; ED50 (Staphylococcus aureus [11]): 15.6 mg/kg; ED50 (Staphylococcus aureus [12]): 21.4 mg/kg
– | – | – | – | Cn1nnc(-c2ccc(-c3ccc(N4C[C@H](Cn5ccnn5)OC4=O)cc3F)cn2)n1 | 0.25 (≈ 0.593 µM) | 0.25 (≈ 0.593 µM) | 5.74 | 0.125 (≈ 0.297 µM) | 2 (≈ 4.75 µM) | –
– | – | – | – | Cn1nnc(-c2ccc(-c3ccc(N4C[C@H](CO)OC4=O)cc3F)cn2)n1 [TEDIZOLID] | 0.5 (≈ 1.35 µM) | 0.5 (≈ 1.35 µM) | 8.8 | 0.125 (≈ 0.338 µM) | 4 (≈ 10.8 µM) | Vd [13]: 0.512 L/kg; clearance [14]: 1.61 mL/min/kg; Cmax [15]: 4620 ng/mL; AUC [16]: 49800 ng·h/mL; Tmax [17]: 2 h; half-life [18]: 3.12 h; half-life [19]: 3.49 h; AUC [20]: 103000 ng·h/mL; bioavailability [21]: 48.5%
99.6 | 99.5 | 96.9 | 94.9 | Cn1nnc(-c2ccc(-c3ccc(N4C[C@H](COC(=O)CCN)OC4=O)cc3F)cn2)n1.O=C(O)C(F)(F)F | – | – | – | – | – | solubility [2]: 2.6 mg/mL
– | – | – | – | Cc1nnc(-c2ccc(-c3ccc(N4C[C@H](COc5ccon5)OC4=O)cc3F)cn2)o1 | 1 (≈ 2.29 µM) | 1 (≈ 2.29 µM) | 6.5 | 0.5 (≈ 1.14 µM) | > 16 | –
95.1 | 93.3 | 85.7 | 11.6 | Cl.Cn1nnc(-c2ccc(-c3ccc(N4C[C@H](COC(=O)CN)OC4=O)cc3F)cn2)n1 | – | – | – | – | – | –
– | – | – | – | CN(C)CC1CN(c2ccc(-c3ccc(-c4nnn(C)n4)nc3)c(F)c2)C(=O)O1 (single isomer, unassigned) | 8 (≈ 20.1 µM) | 4 (≈ 10.1 µM) | – | – | – | –
– | – | – | – | Cc1nnc(-c2ccc(-c3ccc(N4C[C@H](Cn5ccnn5)OC4=O)cc3F)cn2)o1 | 0.25 (≈ 0.593 µM) | 0.25 (≈ 0.593 µM) | > 30 | 0.125 (≈ 0.297 µM) | 2 (≈ 4.75 µM) | –
– | – | – | – | CNC[C@H]1CN(c2ccc(-c3ccc(-c4nnn(C)n4)nc3)c(F)c2)C(=O)O1 | 4 (≈ 10.4 µM) | 4 (≈ 10.4 µM) | – | 4 (≈ 10.4 µM) | – | –
– | – | – | – | Cn1nnc(-c2ccc(-c3ccc(N4C[C@H](CNC(=O)c5ccco5)OC4=O)cc3F)cn2)n1 | 1 (≈ 2.16 µM) | 1 (≈ 2.16 µM) | > 30 | 0.5 (≈ 1.08 µM) | 16 (≈ 34.5 µM) | –
– | – | – | – | Cn1nnc(-c2ccc(-c3ccc(N4C[C@H](Cn5nccn5)OC4=O)cc3F)cn2)n1 | 16 (≈ 38 µM) | 16 (≈ 38 µM) | – | 16 (≈ 38 µM) | – | –
99.9 | 94.9 | 99.9 | 50.5 | Cl.Cn1nnc(-c2ccc(-c3ccc(N4C[C@H](COC(=O)CCN)OC4=O)cc3F)cn2)n1 | – | – | – | – | – | solubility [2]: 20.4 mg/mL
– | – | – | – | Cn1nnc(-c2ccc(-c3ccc(N4C[C@H](Cn5cncn5)OC4=O)cc3F)cn2)n1 | 2 (≈ 4.75 µM) | 2 (≈ 4.75 µM) | > 30 | 1 (≈ 2.37 µM) | – | –
81.9 | 65.2 | 76.4 | 0.2 | Cn1nnc(-c2ccc(-c3ccc(N4C[C@H](COC(=O)[C@@H]5CCCN5)OC4=O)cc3F)cn2)n1.O=C(O)C(F)(F)F | – | – | – | – | – | solubility [2]: < 1.6 mg/mL
98 | 88.1 | 92.3 | 7.5 | C[C@H](N)C(=O)OC[C@H]1CN(c2ccc(-c3ccc(-c4nnn(C)n4)nc3)c(F)c2)C(=O)O1.Cl | – | – | – | – | – | solubility [2]: > 50 mg/mL
99.9 | 97.3 | 99.4 | 51.2 | CC(C)[C@H](N)C(=O)OC[C@H]1CN(c2ccc(-c3ccc(-c4nnn(C)n4)nc3)c(F)c2)C(=O)O1.O=C(O)C(F)(F)F | – | – | – | – | – | solubility [2]: 4.7 mg/mL
– | – | – | – | CC(=O)NC[C@H]1CN(c2ccc(-c3ccc(-c4nnnn4C)nc3)c(F)c2)C(=O)O1 | 0.78 (≈ 1.9 µM) | 0.78 (≈ 1.9 µM) | – | 0.125 (≈ 0.304 µM) | – | MIC (Streptococcus pneumoniae): 0.39 µg/mL (≈ 0.948 µM)
86.6 | 92.7 | 79.5 | 8.1 | Cn1nnc(-c2ccc(-c3ccc(N4C[C@H](COC(=O)CN)OC4=O)cc3F)cn2)n1.O=C(O)C(F)(F)F | – | – | – | – | – | solubility [2]: 28 mg/mL
– | – | – | – | Cn1nnc(-c2ccc(-c3ccc(N4C[C@H](CF)OC4=O)cc3F)cn2)n1 | 1 (≈ 2.69 µM) | 1 (≈ 2.69 µM) | – | 1 (≈ 2.69 µM) | 64 (≈ 172 µM) | –
– | – | – | – | Cn1nnc(-c2ccc(-c3ccc(N4C[C@H](CNC(=O)c5cccs5)OC4=O)cc3F)cn2)n1 | 0.5 (≈ 1.04 µM) | 0.5 (≈ 1.04 µM) | > 30 | 0.5 (≈ 1.04 µM) | – | –
– | – | – | – | Cc1nnc(-c2ccc(-c3ccc(N4C[C@H](CO)OC4=O)cc3F)cn2)o1 | 0.5 (≈ 1.35 µM) | 0.5 (≈ 1.35 µM) | 4.2 | 0.5 (≈ 1.35 µM) | 4 (≈ 10.8 µM) | –
– | – | – | – | COCC(=O)NC[C@H]1CN(c2ccc(-c3ccc(-c4nnn(C)n4)nc3)c(F)c2)C(=O)O1 | 1 (≈ 2.27 µM) | 1 (≈ 2.27 µM) | 20.5 | 0.5 (≈ 1.13 µM) | 16 (≈ 36.2 µM) | –
– | – | – | – | COC[C@H]1CN(c2ccc(-c3ccc(-c4nnn(C)n4)nc3)c(F)c2)C(=O)O1 | 2 (≈ 5.2 µM) | 2 (≈ 5.2 µM) | – | 2 (≈ 5.2 µM) | – | –
